Measured values published in ChEMBL document CHEMBL2034844, “Novel multi-functional nitrones for treatment of ischemic stroke” (2012).
Activity calls are given as the source filed them. The rule behind the calls is not given here.

Legend:
Neuron [1] = experiment: Neuroprotective activity against t-BHP-induced rat cerebellar granule neuronal damage at 1000 uM preincubated for 30 mins prior t-BHP challenge measured after 4 hrs by MTT assay (reference value: 49.4%); assay type: functional
Neuron [2] = experiment: Neuroprotective activity against t-BHP-induced rat cerebellar granule neuronal damage at 100 uM preincubated for 30 mins prior t-BHP challenge measured after 4 hrs by MTT assay (reference value: 49.4%); assay type: functional, cell-based
Platelet = experiment: Inhibition of platelet aggregation in New Zealand rabbit platelet rich plasma assessed as maximum platelet aggregation at 2 mM after 8 mins by platelet aggregometry (reference value: 57.3 +/- 8.3%); assay type: functional, Oryctolagus cuniculus; design: scale not given: the % may be the effect or the level left
[3] = Antioxidant activity assessed as superoxide anion-scavenging activity at 125 to 1000 uM by spectrophotometry; assay type: functional
Outline: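 Glass-cuvette mix of Tris–HCl buffer (pH 8.2), pyrogallic acid solution (0.16 mmol/L) and test sample at final 125, 250, 500 and 1000 µM; pyrogallol-autoxidation superoxide assay.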

[4] = Antioxidant activity assessed as peroxynitrite radical-scavenging activity at 1 to 1000 uM by SIN-1 based chemiluminescence assay; assay type: functional
Outline: (§1)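 Peroxynitrite generated from SIN-1 dissolved in 0.1 M PBS. The mix held PBS, luminol, compound or PBS control, and SIN-1 added last to start the reaction; read-out was chemiluminescence.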

[5] = test system: Radical scavenging activity; experiment: Antioxidant activity assessed as DPPH radical-scavenging activity at 0.5 to 4 mM by spectrophotometry; assay type: functional
Outline: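 50 µL methanolic compound solution mixed with 150 µL methanolic DPPH; absorbance at 515 nm followed continuously until stable (50 min); clearance (%) calculated from the control absorbance and the reaction absorbance at 50 min.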

Rattus norvegicus = experiment: Neuroprotective activity in Sprague-Dawley rat tMCAO model assessed as reduction in total brain infarct volume at 110 mg/kg, ip after 24 hrs by TTC staining relative to control; assay type: functional; design: scale not given: the % may be the effect or the level left; settings: route intraperitoneal
Outline: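 Adult male Sprague–Dawley rats (260–310 g), chloral hydrate anaesthesia; nylon suture occluding right MCA for 2 h, then reperfusion. Only rats with neurological score 2 or 3 used; body temperature held at 37 °C. Dosed ip 2 h after MCAO; saline vehicle controls. Killed after 22 h reperfusion; six 2-mm coronal slices stained with 0.5% TTC, 37 °C, 30 min; infarct volume by image analysis; n = 13/group.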

[6] = Antioxidant activity assessed as peroxynitrite radical-scavenging activity at 1 uM by SIN-1 based chemiluminescence assay; assay type: functional; outline: as §1
[7] = Antioxidant activity assessed as peroxynitrite radical-scavenging activity at 1000 uM by SIN-1 based chemiluminescence assay; assay type: functional; outline: as §1
[8] = Antioxidant activity assessed as hydroxyl radical-scavenging activity at 1000 uM by monitoring p-NDA bleaching using spectrophotometry; assay type: functional
Outline: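 Fenton-generated hydroxyl radical from FeSO4 (final 4.0 mM) and freshly prepared H2O2 (7.3 mM). p-NDA was prepared at 1.6 mM in 50 mM NaCl. Compounds were dissolved in double-distilled water at final 125–1000 µM. p-NDA bleaching was followed as absorbance loss at 440 nm over 100 s; clearance (%) was calculated from absorbance at 0 and 100 s.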

SMILES | Activity (Neuron [1]) | Activity (Neuron [1]; record 2) | Activity (Neuron [2]) | Activity (Platelet) | Activity [3] | Activity [4] | Activity [5] | Activity (Rattus norvegicus) | Activity [6] | Activity [7] | Activity [8]
CCc1nccnc1/C=[N+](\[O-])C(C)(C)C | Active | 64.6% | Active | 33.8% | Active | Active | – | – | – | – | –
CC(C)(C)/[N+]([O-])=C/c1cnc2ccccc2n1 | 53.9% | – | inactive | – | – | inactive | Active | – | – | – | –
CC(C)(C)/[N+]([O-])=C/c1cccc2nccnc12 | 54.8% | – | inactive | – | – | inactive | Active | – | – | – | –
CCCc1nccnc1/C=[N+](\[O-])C(C)(C)C | Active | 66% | Active | 48% | Active | Active | Active | – | – | – | –
Cc1nc(C)c(C)nc1C [LIGUSTRAZINE] | 58.4% | – | – | 42.9% | inactive | inactive | Active | – | – | – | –
Cc1nc(/C=[N+](\[O-])C(C)(C)C)c(C)nc1/C=[N+](\[O-])C(C)(C)C | 80.6% | – | Active | 37.7% | Active | – | Active | 65% | 31.9% | 99.4% | –
CC(C)(C)/[N+]([O-])=C\c1ccccc1 | – | – | – | – | inactive | Active | Active | – | – | – | –
CC(=O)Oc1ccccc1C(=O)O [ASPIRIN] | – | – | – | 26.6% | – | – | – | – | – | – | –
Cc1nc(C)c(CN(Cc2nc(C)c(C)nc2C)C(C)(C)C)nc1C | 75.5% | – | Active | 44.3% | inactive | inactive | Active | – | – | – | 100%
